The target of one assay is Melanocortin receptor 5 (Mus musculus, UniProt P41149). The experiment in a line: In vitro activation of mouse recombinant Melanocortin-5 receptor. A digest of the protocol:
(§1)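 HEK-293 cells stably expressing the mouse receptor (calcium phosphate transfection, G418 1 mg/mL selection) were transfected with a CRE/β-galactosidase reporter. Lysates were read with ONPG at 37 °C (OD405), normalized to protein (OD595) and forskolin. EC50 came from nonlinear least-squares fitting, duplicate experiments in quadruplet.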

Another assay concerns the target Melanocortin receptor 4 (Mus musculus, UniProt P56450). The assay is described as follows: In vitro activation of mouse recombinant Melanocortin-4 receptor. A digest of the protocol:
as §1

The target of assay [1] is T1, Melanocortin receptor 3 (Mus musculus, UniProt P33033). The assay is described as follows: In vitro activation of mouse recombinant Melanocortin-3 receptor. A digest of the protocol: as §1
Assay [2] addresses Melanocyte-stimulating hormone receptor (Mus musculus, UniProt Q01727). The experiment in a line: In vitro activation of mouse recombinant Melanocortin-1 receptor. A digest of the protocol:
as §1

For assay [3], the target named is T1, Melanocortin receptor 3. The experiment in a line: Agonist activity of compound in mouse Melanocortin-3 receptor (mMC3R); Slight agonist. It is filed as functional. A digest of the protocol: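 HEK-293 cells stably expressing the mouse receptor (calcium phosphate transfection, G418 1 mg/mL selection) were transfected with a CRE/β-galactosidase reporter. At 48 h they were stimulated for 6 h with peptide (10^-4–10^-12 M) or forskolin (10^-4 M) in DMEM with 0.1 mg/mL BSA and 0.1 mM IBMX. Lysates were read with ONPG at 37 °C (OD405), normalized to protein (OD595) and forskolin. EC50 came from nonlinear least-squares fitting, duplicate experiments in quadruplet.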

Here are results for 16 compounds from ChEMBL document CHEMBL1135436, “Structure-activity relationships of the melanocortin tetrapeptide Ac-His-DPhe-Arg-Trp-NH(2) at the mouse melanocortin receptors. 1. Modifications at the His position” (J Med Chem, 2002).

For orientation: EC50 means the concentration needed to bring the measured effect to its halfway point.

Where a SMILES comes first, the peptide text is derived from it. [ ]: non-standard residue; d: D form. Tic = O=C(O)[C@@H]1Cc2ccccc2CN1; dTic = O=C(O)[C@H]1Cc2ccccc2CN1; 2Thi = N[C@@H](Cc1cccs1)C(=O)O

Melanocortin receptor 5, sequence (P41149 whole entry): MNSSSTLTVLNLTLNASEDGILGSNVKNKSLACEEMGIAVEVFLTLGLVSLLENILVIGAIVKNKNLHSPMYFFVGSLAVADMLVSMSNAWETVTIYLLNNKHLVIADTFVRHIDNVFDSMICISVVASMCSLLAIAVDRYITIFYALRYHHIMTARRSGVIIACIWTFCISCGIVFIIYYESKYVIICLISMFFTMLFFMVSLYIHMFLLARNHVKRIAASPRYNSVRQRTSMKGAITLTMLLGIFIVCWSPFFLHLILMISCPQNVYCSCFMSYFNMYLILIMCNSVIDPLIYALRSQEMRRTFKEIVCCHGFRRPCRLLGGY
Melanocortin receptor 4, sequence (P56450 whole entry): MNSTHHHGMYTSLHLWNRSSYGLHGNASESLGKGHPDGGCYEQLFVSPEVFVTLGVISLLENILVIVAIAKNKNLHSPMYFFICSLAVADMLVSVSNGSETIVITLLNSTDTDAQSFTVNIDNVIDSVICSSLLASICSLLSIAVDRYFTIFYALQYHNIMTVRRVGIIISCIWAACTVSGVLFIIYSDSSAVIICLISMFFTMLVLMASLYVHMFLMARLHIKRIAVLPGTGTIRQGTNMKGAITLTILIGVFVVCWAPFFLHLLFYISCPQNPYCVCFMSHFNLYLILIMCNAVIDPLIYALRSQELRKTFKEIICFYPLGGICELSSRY
T1 sequence (P33033 whole entry): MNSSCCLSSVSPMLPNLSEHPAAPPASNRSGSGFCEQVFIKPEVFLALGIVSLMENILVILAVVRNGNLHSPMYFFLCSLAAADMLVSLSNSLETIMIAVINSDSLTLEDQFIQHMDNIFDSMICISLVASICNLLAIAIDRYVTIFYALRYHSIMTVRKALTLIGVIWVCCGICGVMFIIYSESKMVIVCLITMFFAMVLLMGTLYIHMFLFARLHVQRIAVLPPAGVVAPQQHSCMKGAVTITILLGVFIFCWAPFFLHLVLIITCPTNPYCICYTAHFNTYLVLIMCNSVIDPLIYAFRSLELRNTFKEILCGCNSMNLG
Melanocyte-stimulating hormone receptor, sequence (Q01727 whole entry): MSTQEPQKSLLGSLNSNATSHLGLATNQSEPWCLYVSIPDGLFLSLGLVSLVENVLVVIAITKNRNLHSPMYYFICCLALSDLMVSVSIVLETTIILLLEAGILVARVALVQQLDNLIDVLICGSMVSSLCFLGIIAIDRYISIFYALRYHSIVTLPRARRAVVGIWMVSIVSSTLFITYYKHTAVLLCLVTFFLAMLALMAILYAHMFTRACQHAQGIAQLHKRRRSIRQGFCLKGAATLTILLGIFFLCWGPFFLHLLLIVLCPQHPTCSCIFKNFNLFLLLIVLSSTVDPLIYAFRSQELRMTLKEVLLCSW

In the case of `CC(=O)N[C@@H](Cc1ccncc1)C(=O)N[C@H](Cc1ccccc1)C(=O)N[C@@H](CCCN=C(N)N)C(=O)N[C@@H](Cc1c[nH]c2ccccc12)C(N)=O`, the EC50 at Melanocortin receptor 5 is 92.5 nM; at Melanocortin receptor 4, 128 nM; at Melanocortin receptor 3 [1] it was 2270 nM; in assay [2], 176 nM.
With `CC(=O)N[C@@H](Cc1cccnc1)C(=O)N[C@H](Cc1ccccc1)C(=O)N[C@@H](CCCN=C(N)N)C(=O)N[C@@H](Cc1c[nH]c2ccccc12)C(N)=O`, the EC50 at Melanocortin receptor 5 is 400 nM; at Melanocortin receptor 4 it was 887 nM; on Melanocortin receptor 3 [3], “Partial agonist”; in assay [2], 1150 nM.
`CC(=O)N[C@@H](Cc1ccccc1)C(=O)N[C@H](Cc1ccccc1)C(=O)N[C@@H](CCCNC(=N)N)C(=O)N[C@@H](Cc1c[nH]c2ccccc12)C(N)=O`: the concentration giving a half-maximal response (EC50) at Melanocortin receptor 5 is 143 nM; on Melanocortin receptor 4 it was 70.6 nM; at Melanocortin receptor 3 [1], 11900 nM; in assay [2] it was 503 nM.
Taken in the same sequence, the figures for `CC(=O)N[C@H](Cc1ccc2ccccc2c1)C(=O)N[C@H](Cc1ccccc1)C(=O)N[C@@H](CCCNC(=N)N)C(=O)N[C@@H](Cc1c[nH]c2ccccc12)C(N)=O` were 2240 nM, 1500 nM, over 100000 nM and 7100 nM.
The like results for `CC(=O)N[C@H](Cc1ccccc1)C(=O)N[C@H](Cc1ccccc1)C(=O)N[C@@H](CCCNC(=N)N)C(=O)N[C@@H](Cc1c[nH]c2ccccc12)C(N)=O` were, in that order, 2980 nM, 2170 nM, over 100000 nM and 11500 nM.
As for `CC(=O)N[C@@H](C)C(=O)N[C@H](Cc1ccccc1)C(=O)N[C@@H](CCCN=C(N)N)C(=O)N[C@@H](Cc1c[nH]c2ccccc12)C(N)=O`, the half-maximal effective concentration (EC50) on Melanocortin receptor 5 is 300 nM; at Melanocortin receptor 4, 1000 nM; on Melanocortin receptor 3 [1] it was 9000 nM; in assay [2], 1800 nM.
Regarding `CC(=O)N[C@@H](Cc1csc2ccccc12)C(=O)N[C@H](Cc1ccccc1)C(=O)N[C@@H](CCCN=C(N)N)C(=O)N[C@@H](Cc1c[nH]c2ccccc12)C(N)=O`, the half-maximal effective concentration (EC50) turned out to be 381 nM on Melanocortin receptor 5, 211 nM on Melanocortin receptor 4, 19800 nM on Melanocortin receptor 3 [1] and 4400 nM in assay [2].
The like results for `CC(=O)N[C@H](Cc1c[nH]c2ccccc12)C(=O)N[C@H](Cc1ccccc1)C(=O)N[C@@H](CCCNC(=N)N)C(=O)N[C@@H](Cc1c[nH]c2ccccc12)C(N)=O` were, in that order, 1260 nM, 6200 nM, over 100000 nM and 6600 nM.
The like results for `CC(=O)N[C@@H](Cc1c[nH]c2ccccc12)C(=O)N[C@H](Cc1ccccc1)C(=O)N[C@@H](CCCN=C(N)N)C(=O)N[C@@H](Cc1c[nH]c2ccccc12)C(N)=O` were, in that order, 507 nM, 528 nM, 10300 nM and 5400 nM.
With `CC(=O)N[C@@H](Cc1ccc2ccccc2c1)C(=O)N[C@H](Cc1ccccc1)C(=O)N[C@@H](CCCN=C(N)N)C(=O)N[C@@H](Cc1c[nH]c2ccccc12)C(N)=O`, the EC50 at Melanocortin receptor 5 is 606 nM; on Melanocortin receptor 4, 2900 nM; on Melanocortin receptor 3 [1], 14700 nM; in assay [2], 9500 nM.
With `CC(=O)N[C@H](Cc1cnc[nH]1)C(=O)N[C@H](Cc1ccccc1)C(=O)N[C@@H](CCCNC(=N)N)C(=O)N[C@@H](Cc1c[nH]c2ccccc12)C(N)=O`, the EC50 was 138 nM on Melanocortin receptor 5 and 506 nM on Melanocortin receptor 4.
With `CC(=O)NC1(C(=O)N[C@H](Cc2ccccc2)C(=O)N[C@@H](CCCNC(=N)N)C(=O)N[C@@H](Cc2c[nH]c3ccccc23)C(N)=O)CCc2ccccc2C1` (stereo partly specified), the results for the 50% effective concentration (EC50) (at Melanocortin receptor 5; at Melanocortin receptor 4; in assay [2]) were 2400 nM, 714 nM and 7730 nM, respectively.
In the case of `CC(=O)N1CCC[C@H]1C(=O)N[C@H](Cc1ccccc1)C(=O)N[C@@H](CCCN=C(N)N)C(=O)N[C@@H](Cc1c[nH]c2ccccc12)C(N)=O` (Ac-P[dF]RW-NH2), the 50% effective concentration (EC50) came to 684 nM at Melanocortin receptor 5, 1500 nM at Melanocortin receptor 4, 15000 nM on Melanocortin receptor 3 [1] and 4250 nM in assay [2].
The like results for `CC(=O)N[C@@H](Cc1cccs1)C(=O)N[C@H](Cc1ccccc1)C(=O)N[C@@H](CCCNC(=N)N)C(=O)N[C@@H](Cc1c[nH]c2ccccc12)C(N)=O` (Ac-[2Thi][dF]RW-NH2) were, in that order, 40.5 nM, 91.2 nM, 2950 nM and 203 nM.
Taken in the same sequence, the figures for `CC(=O)N1Cc2ccccc2C[C@H]1C(=O)N[C@H](Cc1ccccc1)C(=O)N[C@@H](CCCNC(=N)N)C(=O)N[C@@H](Cc1c[nH]c2ccccc12)C(N)=O` (Ac-[Tic][dF]RW-NH2) were 369 nM, 2900 nM, 11800 nM and 2600 nM.
For `CC(=O)N1Cc2ccccc2C[C@@H]1C(=O)N[C@H](Cc1ccccc1)C(=O)N[C@@H](CCCN=C(N)N)C(=O)N[C@@H](Cc1c[nH]c2ccccc12)C(N)=O` (Ac-[dTic][dF]RW-NH2), the EC50 is 12000 nM on Melanocortin receptor 5, 11700 nM on Melanocortin receptor 4, over 100000 nM at Melanocortin receptor 3 [1] and 11300 nM in assay [2].
